# In PubChem BioAssay AID624012 (Broad Institute, 2012):
# Several values for one entry are separate records, joined by “and”; a condition that tells them apart may be missing. Equal values may be shown once.
# Test system: S. cerevisiae growth in glycerol medium, OD600, 48 h
# Assay: S. cerevisiae growth inhibition on glycerol, dose response, glycerol medium, plate reader, dry powder, set 4 (AID 624012)
# Outline: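 Test system: Saccharomyces cerevisiae yeast whole cells, growth on glycerol / Medium: CSM-glycerol medium / Dosing: test compounds delivered into wells by pin transfer / Schedule: compound exposure 48 h at 30 °C, static, humidified / Measured by: optical density at 600 nm (absorbance) / Read-out: yeast growth inhibition seen as decreased OD600 signal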
row,SMILES,AC50
1,CCOC(=O)N1C(=O)C2(CCCCC2)N(c2ccc(F)cc2)C1=S,3.97 nM
2,CCOC(=O)N1C(=O)C2(CCCCC2)N(c2ccc(C#N)cc2)C1=S,3.65 nM
3,CCOC(=O)N1C(=O)C2(CCCCC2)N(c2ccc(Cl)cc2)C1=S,5.77 nM
4,CCOC(=O)N1C(=O)C2(CCCCC2)N(c2ccccc2)C1=S,14.6 nM
5,CC1/C=C/C=C\C=C\C=C\C=C\C=C\C=C\C(O[C@H]2OC(C)C(O)C(N)C2O)CC2OC(O)(CC(O)CC(O)C(O)CCC(O)CC(O)CC(=O)OC(C)C(C)C1O)CC(O)C2C(=O)O (stereo partly drawn),274 nM
6,C/C=C/[C@@H]1[C@H]2C[C@@H](C)CC[C@@H]2C(C)=C[C@H]1C(=O)c1c(O)c(-c2ccc(O)cc2)c[nH]c1=O,27.5 nM
7,CCOC(=O)N1C(=O)C2(CCCCC2)N(c2cccc(C)c2)C1=S,18.1 nM
8,CCOC(=O)N1C(=O)C2(CCCCC2)N(c2ccc(C)cc2)C1=S,10.8 nM and 6.97 nM
